Each block holds one molecule with its values, some of them ahead of it. Calls of active or inactive are those of the source. The rule behind the calls is not given here.
What was measured:
HEK293 = test: Cytotoxicity against human HEK293 cells transfected with human TLR8 assessed as reduction in cell viability up to 5 uM incubated for 16 hrs by WST-1 assay; assay type: cell-based; conditions: hek293, 16 h
[1] = target: T1, Toll-like receptor 8 (Homo sapiens) (UniProt Q9NR97); test: Inhibition of human TLR8 expressed in HEK293 cells assessed as reduction in R848-induced NFkappaB production incubated for 16 hrs by quanti-blue SEAP assay; assay type: cell-based
T1 sequence (whole entry): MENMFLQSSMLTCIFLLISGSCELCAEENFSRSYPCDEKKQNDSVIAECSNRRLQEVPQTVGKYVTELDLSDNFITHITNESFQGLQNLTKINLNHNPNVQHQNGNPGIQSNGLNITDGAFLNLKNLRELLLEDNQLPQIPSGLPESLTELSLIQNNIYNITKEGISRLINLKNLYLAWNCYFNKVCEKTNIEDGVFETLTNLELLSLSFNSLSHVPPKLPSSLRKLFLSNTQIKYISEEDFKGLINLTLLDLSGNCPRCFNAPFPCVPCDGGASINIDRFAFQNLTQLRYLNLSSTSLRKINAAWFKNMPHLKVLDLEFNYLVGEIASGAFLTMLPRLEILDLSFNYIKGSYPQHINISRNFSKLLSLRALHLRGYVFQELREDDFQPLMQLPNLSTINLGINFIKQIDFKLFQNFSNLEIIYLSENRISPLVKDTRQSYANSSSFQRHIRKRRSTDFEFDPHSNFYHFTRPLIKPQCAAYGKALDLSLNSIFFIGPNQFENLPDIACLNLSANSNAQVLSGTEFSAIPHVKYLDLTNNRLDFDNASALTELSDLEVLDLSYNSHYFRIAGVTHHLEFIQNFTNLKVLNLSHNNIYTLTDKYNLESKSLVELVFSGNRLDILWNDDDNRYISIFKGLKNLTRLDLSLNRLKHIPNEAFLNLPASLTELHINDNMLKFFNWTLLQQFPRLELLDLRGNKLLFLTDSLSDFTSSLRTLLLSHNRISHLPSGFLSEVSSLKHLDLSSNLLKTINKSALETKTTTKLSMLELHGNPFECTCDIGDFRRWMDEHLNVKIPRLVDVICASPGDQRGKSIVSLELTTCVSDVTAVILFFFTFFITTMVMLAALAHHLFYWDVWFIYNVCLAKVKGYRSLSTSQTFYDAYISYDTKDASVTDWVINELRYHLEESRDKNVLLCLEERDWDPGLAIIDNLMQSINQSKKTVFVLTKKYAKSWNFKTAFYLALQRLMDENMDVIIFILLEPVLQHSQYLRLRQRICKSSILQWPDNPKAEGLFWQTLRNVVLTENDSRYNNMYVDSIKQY
Outline: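 HEK 293-Blue cells stably expressing hTLR7 or hTLR8 with an inducible SEAP reporter were incubated 16 h with compound under 1 µg/mL R848 stimulation. SEAP was read at 620 nm. Data were normalized to the R848 control, and IC50 was taken from concentration-response curves. […] Mean ± s.d., n = 3 independent experiments.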

THP-1 [2] = test: Inhibition of IFN mediated immune response in human THP1 cells assessed as inhibition of 3p-hpRNA-induced RIG1 signalling pathway at 20 uM incubated for 16 hrs by luciferase assay; assay type: functional, cell-based
Outline: (§1)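 THP1-Dual monocytes carrying Lucia luciferase and SEAP reporters were stimulated with 3p-hpRNA (RIG-I agonist) or Y-form dsDNA G3-YSD (cGAS agonist), with or without compound. Secreted Lucia luciferase luminescence was measured as the type I IFN read-out. Mean ± s.d., n = 3 independent experiments.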

[3] = target: Toll-like receptor 7 (Mus musculus) (UniProt P58681); test: Inhibition of endogenous mouse TLR7 in mouse RAW264.7 cells assessed as resiquimod-induced NO production at < 5 uM incubated for 18 to 24 hrs
Sequence of Toll-like receptor 7 (Mus musculus) (P58681 whole entry, looked up): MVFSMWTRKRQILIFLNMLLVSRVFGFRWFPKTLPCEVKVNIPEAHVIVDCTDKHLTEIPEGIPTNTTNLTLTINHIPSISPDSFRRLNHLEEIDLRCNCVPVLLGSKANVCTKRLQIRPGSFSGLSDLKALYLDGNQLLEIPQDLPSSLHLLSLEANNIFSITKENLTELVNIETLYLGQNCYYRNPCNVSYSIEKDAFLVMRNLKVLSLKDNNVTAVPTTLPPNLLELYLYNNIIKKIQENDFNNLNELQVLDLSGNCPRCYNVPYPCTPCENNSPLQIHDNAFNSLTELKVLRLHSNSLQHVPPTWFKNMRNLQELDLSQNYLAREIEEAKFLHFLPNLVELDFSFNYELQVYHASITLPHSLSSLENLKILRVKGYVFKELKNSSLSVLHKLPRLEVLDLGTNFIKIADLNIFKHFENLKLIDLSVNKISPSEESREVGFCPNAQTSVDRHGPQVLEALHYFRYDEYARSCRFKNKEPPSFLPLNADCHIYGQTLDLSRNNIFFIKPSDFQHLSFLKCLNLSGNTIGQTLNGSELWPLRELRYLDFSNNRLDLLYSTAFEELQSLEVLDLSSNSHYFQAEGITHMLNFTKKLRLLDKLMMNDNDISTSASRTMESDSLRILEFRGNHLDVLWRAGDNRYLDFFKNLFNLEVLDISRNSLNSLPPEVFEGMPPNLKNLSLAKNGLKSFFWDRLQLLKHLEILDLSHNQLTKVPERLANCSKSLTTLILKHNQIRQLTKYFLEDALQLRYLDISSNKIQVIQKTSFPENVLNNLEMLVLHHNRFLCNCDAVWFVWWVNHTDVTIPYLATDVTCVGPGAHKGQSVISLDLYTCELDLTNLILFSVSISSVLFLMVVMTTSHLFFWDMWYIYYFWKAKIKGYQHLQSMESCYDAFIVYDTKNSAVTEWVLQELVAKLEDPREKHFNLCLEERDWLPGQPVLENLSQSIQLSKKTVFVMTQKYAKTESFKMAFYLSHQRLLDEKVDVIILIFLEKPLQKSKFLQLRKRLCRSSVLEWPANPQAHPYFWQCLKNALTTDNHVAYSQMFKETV

THP-1 [4] = test: Cytotoxicity against human THP1 cells transfected with human TLR7/8 assessed as reduction in cell viability at 100 uM incubated for 16 hrs by WST-1 assay; assay type: cell-based; conditions: thp-1, 16 h
Toll-like receptor 8 = target: T2, Toll-like receptor 8 (Homo sapiens, UniProt Q9NR97); test: Inhibition of human TLR8 expressed in HEK293 cells assessed as reduction in ssRNA-induced NFkappaB production incubated for 16 hrs by quanti-blue SEAP assay; assay type: cell-based
T2 sequence (Q9NR97 whole entry): T1 sequence (whole entry)
Outline: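 HEK 293 hTLR8 SEAP reporter cells were stimulated with ssRNA (ssRNA-Lyo-40) and incubated with compound for 16 h. Data were normalized as (raw − untreated)/(ligand + solvent − untreated), with ligand + solvent set as 100%. Mean ± s.d., n = 3 independent experiments.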

THP-1 [5] = test: Inhibition of IFN mediated immune response in human THP1 cells assessed as inhibition of 3p-hpRNA-induced RIG1 signalling pathway at 5 to 20 uM incubated for 16 hrs by luciferase assay; assay type: functional, cell-based; outline: as §1

inhibition [1]: Dose-dependent effect
SMILES: O=C(Nc1ccc(Oc2cc(C(F)(F)F)cc(C(F)(F)F)c2)cc1)c1c(F)cccc1Cl
Activity (HEK293): Non-Toxic

inhibition [3]: inactive
IC50 (Toll-like receptor 8): 620 nM
SMILES: O=[N+]([O-])c1c(I)cccc1Oc1ccc(-c2nnco2)cc1
inhibition (THP-1 [2]): Active
Activity (THP-1 [4]): Toxic

SMILES: O=C(Nc1ccc(Oc2cncc(C(F)(F)F)c2)cc1)c1c(F)cccc1Cl
inhibition (THP-1 [5]): Active

Reference: ChEMBL document CHEMBL4354819, “Discovery of Novel Small Molecule Dual Inhibitors Targeting Toll-Like Receptors 7 and 8” (J Med Chem, 2019)
